Published values collected from several papers.
Compare with care: the assays were run in different laboratories.
Effect on: metabolic stability
Host: human

SMILES	system	conditions	half-life
CCOc1ccc2ccc(=O)oc2c1	hepatocytes	1 µM	11.4 min
CCC(CC)COC(=O)[C@H](C)N[P@@](=O)(OC[C@@H]1C[C@@H](O)[C@H](n2cnc3c(N)ncnc32)O1)Oc1ccccc1	liver microsomes	1 µM	0.67 min
O=C(c1ccc(F)cc1)C1CCN(CCn2c(=O)[nH]c3ccccc3c2=O)CC1	liver microsomes		35.4 min
CCC(CC)COC(=O)[C@H](C)N[P@](=O)(OC[C@@H]1C[C@@H](O)[C@H](n2cnc3c(N)nc(F)nc32)O1)Oc1ccccc1	liver microsomes	1 µM	1.42 min
COc1ccc([C@@H]2Sc3ccccc3N(CCN(C)C)C(=O)[C@@H]2OC(C)=O)cc1	liver microsomes		53.5 min
CC(C)Oc1ccc(S(=O)(=O)c2ccc(Oc3cc(OCC(N)=O)c(C(=O)C(Cl)Cl)cc3[N+](=O)[O-])cc2)cc1	liver microsomes	20 µM	46.7 min
O=c1ccc2ccc(O)cc2o1	liver microsomes		1.85 min
Nc1ncnc2c1ncn2[C@@H]1O[C@H](CO)C[C@H]1O	liver microsomes	1 µM	12.3 min
CC(C)[N+](C)(CCOC(=O)C1c2ccccc2Oc2ccccc21)C(C)C	plasma		25.8 min
O=C1CC[C@H](N2Cc3cc(N4CCN(CC5CCN(c6ccc([C@@H]7c8ccc(O)cc8CC[C@@H]7c7ccccc7)cc6)CC5)CC4)ccc3C2=O)C(=O)N1	hepatocytes	1 µM	53.8 min
CC1(CN)CCN(c2cnc3c(Sc4ccncc4Cl)n[nH]c3n2)CC1	liver microsomes		36.7 min
CCOc1ccc(NC(C)=O)cc1	liver microsomes		67.1 min
O=c1ccc2ccc(O)cc2o1	hepatocytes	1 µM	12.4 min
O=c1ccc2cc(O)ccc2o1	liver microsomes	20 µM	63.5 min
CSc1ncc(Br)c(C(=O)N[C@@H](CCC(=O)O)C(=O)N[C@@H](Cc2ccc3ccccc3c2)C(=O)N[C@@H](CC(C)C)C(=O)N[C@@H]2C[C@H]2c2ccccc2)n1	plasma		1900 min
